Experimental data published in ChEMBL document CHEMBL1148329, “Synthesis and structure-activity studies on N-[5-(1H-imidazol-4-yl)-5,6,7,8-tetrahydro-1-naphthalenyl]methanesulfonamide, an imidazole-containing alpha(1A)-adrenoceptor agonist” (J Med Chem, 2004).

Legend:
[1] = biological target: T1, Alpha-1A adrenergic receptor (Rattus norvegicus, UniProt P43140); assay: In vitro binding affinity towards alpha-1A adrenergic receptor of rat submaxillary gland in radioligand binding assay
T1 sequence (P43140 whole entry): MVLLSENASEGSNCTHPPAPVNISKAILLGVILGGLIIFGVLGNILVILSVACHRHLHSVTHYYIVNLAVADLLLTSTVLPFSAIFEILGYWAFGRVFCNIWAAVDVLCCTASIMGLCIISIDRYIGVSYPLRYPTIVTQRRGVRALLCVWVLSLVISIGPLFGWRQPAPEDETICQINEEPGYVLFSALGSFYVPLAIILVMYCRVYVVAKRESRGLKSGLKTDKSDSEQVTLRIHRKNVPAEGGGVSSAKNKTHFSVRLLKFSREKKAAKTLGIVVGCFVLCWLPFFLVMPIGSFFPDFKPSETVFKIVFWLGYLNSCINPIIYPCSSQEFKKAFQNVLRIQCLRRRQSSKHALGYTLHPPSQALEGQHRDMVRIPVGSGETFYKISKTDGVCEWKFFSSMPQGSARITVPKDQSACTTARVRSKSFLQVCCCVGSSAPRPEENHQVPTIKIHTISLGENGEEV
Procedure, shortened: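 Radioligand binding at α1 subtypes: α1A from rat submaxillary gland, α1B hamster clone, α1D rat clone. Run essentially per an earlier method.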

[2] = biological target: T2, Alpha-1B adrenergic receptor (Rattus norvegicus) (UniProt P15823); assay: Efficacy relative to phenylephrine (PE) to constrict tissue containing the alpha-1B adrenergic receptor in rat spleen; assay type: functional, tissue-based
T2 sequence (whole entry): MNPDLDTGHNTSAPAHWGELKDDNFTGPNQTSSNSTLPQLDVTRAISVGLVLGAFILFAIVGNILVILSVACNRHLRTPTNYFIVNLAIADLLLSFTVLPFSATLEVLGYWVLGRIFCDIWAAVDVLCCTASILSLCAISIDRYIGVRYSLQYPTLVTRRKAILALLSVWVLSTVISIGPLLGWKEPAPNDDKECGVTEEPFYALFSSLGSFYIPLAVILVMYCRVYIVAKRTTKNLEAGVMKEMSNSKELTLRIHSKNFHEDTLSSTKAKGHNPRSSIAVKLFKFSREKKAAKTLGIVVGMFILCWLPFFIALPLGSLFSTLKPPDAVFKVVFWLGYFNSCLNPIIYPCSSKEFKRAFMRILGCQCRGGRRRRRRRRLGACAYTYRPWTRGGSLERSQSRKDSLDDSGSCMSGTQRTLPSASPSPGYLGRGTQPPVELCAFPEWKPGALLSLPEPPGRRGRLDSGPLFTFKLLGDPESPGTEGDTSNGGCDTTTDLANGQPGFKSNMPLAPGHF

[3] = biological target: T3, Alpha-1D adrenergic receptor (Rattus norvegicus) (UniProt P23944); assay: Efficacy relative to phenylephrine (PE) constrict tissue containing the alpha-1D adrenergic receptor in rat aorta; assay type: functional, tissue-based
T3 sequence (whole entry): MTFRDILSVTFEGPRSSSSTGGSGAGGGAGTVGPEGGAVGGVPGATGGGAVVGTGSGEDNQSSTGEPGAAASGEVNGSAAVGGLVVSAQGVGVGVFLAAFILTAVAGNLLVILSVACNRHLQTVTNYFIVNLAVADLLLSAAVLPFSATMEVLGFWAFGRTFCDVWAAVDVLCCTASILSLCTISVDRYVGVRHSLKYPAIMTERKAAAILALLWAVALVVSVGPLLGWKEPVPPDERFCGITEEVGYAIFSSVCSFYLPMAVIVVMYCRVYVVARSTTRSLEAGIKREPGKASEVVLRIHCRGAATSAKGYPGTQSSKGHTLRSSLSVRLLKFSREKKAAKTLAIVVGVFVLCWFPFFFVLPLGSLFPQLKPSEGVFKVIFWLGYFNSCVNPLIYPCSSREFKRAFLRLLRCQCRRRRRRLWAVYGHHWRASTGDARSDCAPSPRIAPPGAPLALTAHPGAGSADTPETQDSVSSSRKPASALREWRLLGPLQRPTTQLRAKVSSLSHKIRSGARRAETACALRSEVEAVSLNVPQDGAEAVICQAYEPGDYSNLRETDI
Procedure, shortened: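 α1-agonist dose–response curves in isolated tissue: rabbit urethra (α1A), rat spleen (α1B), rat aorta (α1D). Agonist potency and efficacy read from the concentration–response curves.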

[4] = biological target: T3, Alpha-1D adrenergic receptor (Rattus norvegicus); assay: Functional agonism of the compounds to constrict tissue containing the alpha-1D adrenergic receptor in rat aorta; assay type: tissue-based
Procedure, shortened: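 Agonist dose–response curves were run on isolated tissue: rabbit urethra for α1A, rat spleen for α1B, and rat aorta for α1D.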

[5] = biological target: T4, Alpha-2A adrenergic receptor (Rattus norvegicus) (UniProt P22909); conditions: Vas deferens
T4 sequence (whole entry): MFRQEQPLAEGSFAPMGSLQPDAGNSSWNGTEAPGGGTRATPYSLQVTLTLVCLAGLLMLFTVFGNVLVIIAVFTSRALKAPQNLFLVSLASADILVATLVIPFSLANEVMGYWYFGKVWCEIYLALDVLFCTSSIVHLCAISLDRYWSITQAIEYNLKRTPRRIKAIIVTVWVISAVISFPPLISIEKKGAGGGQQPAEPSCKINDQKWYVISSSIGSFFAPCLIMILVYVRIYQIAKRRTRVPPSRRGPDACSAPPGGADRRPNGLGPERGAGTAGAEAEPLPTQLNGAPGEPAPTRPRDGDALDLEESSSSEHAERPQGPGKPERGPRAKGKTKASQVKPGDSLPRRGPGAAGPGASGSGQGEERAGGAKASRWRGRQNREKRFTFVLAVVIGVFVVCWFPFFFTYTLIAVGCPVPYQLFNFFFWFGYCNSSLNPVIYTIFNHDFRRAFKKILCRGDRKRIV

| SMILES | Efficacy [3] | pD2 [4] | further results |
| --- | --- | --- | --- |
| O=S(=O)(CC(F)(F)F)Nc1cccc2c1CCCC2c1c[nH]cn1 (single isomer, unassigned; (+)) |  |  | Log Ki [1]: -6.91 |
| CN(c1cccc2c1CCCC2c1c[nH]cn1)S(C)(=O)=O (stereo not drawn) |  |  | Efficacy [2]: 21 |
| COc1ccc(OC)c(C(O)CN)c1 (stereo not drawn) [DESGLYMIDODRINE] | 68% | 5.73 |  |
| CC(N)C(O)c1ccccc1 (stereo not drawn) [PHENYLPROPANOLAMINE] | 91% | 4.12 | Ki [1]: 9.77 µM; pD2 [5]: 5.17 |
